In data set [1] the target is T1, 2-dehydropantoate 2-reductase (Escherichia coli K-12) (UniProt P0A9J4).
T1 sequence (whole entry): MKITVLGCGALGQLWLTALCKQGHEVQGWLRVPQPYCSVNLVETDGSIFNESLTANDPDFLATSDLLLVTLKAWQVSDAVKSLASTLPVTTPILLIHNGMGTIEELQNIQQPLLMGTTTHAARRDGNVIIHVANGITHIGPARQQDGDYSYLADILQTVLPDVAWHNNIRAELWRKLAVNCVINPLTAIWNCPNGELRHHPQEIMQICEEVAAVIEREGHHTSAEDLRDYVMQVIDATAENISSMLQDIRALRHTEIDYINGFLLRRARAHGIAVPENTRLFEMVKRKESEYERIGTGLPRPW
The data set can be described thus: Inhibition of Escherichia coli KPR at 5 mM.

For data set [2], the target named is T2, 2-dehydropantoate 2-reductase (Escherichia coli K-12, UniProt P0A9J4).
T2 sequence (P0A9J4 whole entry): T1 sequence (whole entry)
The experiment in a line: Binding affinity to Escherichia coli KPR. The class given is single protein. In short, it runs like this:
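Isothermal titration calorimetry with His6-tagged E. coli KPR in 0.1 M HEPES/HCl, pH 7.7, at 27 °C. Data were corrected for heat of dilution and fitted to a single-site binding model. For weak ligands (Kd > 100 µM), stoichiometry was fixed at n = 1, determined from active-site titrations with NADPH or NADP+. Errors are from curve fitting for single runs, or SD across multiple experiments.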

Data set [3] has as its target T1, 2-dehydropantoate 2-reductase (Escherichia coli K-12). The data set can be described thus: Inhibition of Escherichia coli KPR at 20 mM.
Data set [4] shares this target. The data set can be described thus: Inhibition of Escherichia coli KPR at 1 mM. In short, it runs like this: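 Single-point screen of His6-tagged E. coli KPR activity at pH 7.5-7.7. Ligand was tested at 1 mM with 20 µM NADPH, 1 mM ketopantoate and 2 nM enzyme. The result is reported as percent inhibition.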
The target in data set [5] is T2, 2-dehydropantoate 2-reductase. The data set can be described thus: Inhibition of Escherichia coli KPR. The class given is single protein. In short, it runs like this:
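His6-tagged E. coli KPR assayed at pH 7.5-7.7. It catalyses ketopantoate reduction with NADPH as cofactor. In the screen, ligand was tested at 1 mM with 20 µM NADPH, 1 mM ketopantoate and 2 nM enzyme. Ki was measured with five inhibitor concentrations against six NADPH concentrations, with NADPH as the varied substrate, and data were fitted to competitive or noncompetitive inhibition equations.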

The target of data set [6] is T1, 2-dehydropantoate 2-reductase (Escherichia coli K-12). To be noted: Homo sapiens; 11 mM.
Data set [7] has as its target 2-dehydropantoate 2-reductase (Escherichia coli) (UniProt P0A9J4). The experiment in a line: Inhibition of Escherichia coli KPR.

Active and inactive are the calls of the source. No cut-off for these calls is given here. A value given as a limit tells only on which side of the number the result lay.

The inhibition is the share of the control response that was lost under treatment. Higher therefore signals a response far below the control. As a reminder, the Kd is the concentration at which binding is half-saturated. Lower therefore signals tighter binding. Broadly, the Ki is the dissociation constant of the complex between target and ligand, obtained from inhibition or displacement. Higher therefore signals lower affinity. For orientation: Km means the substrate concentration at which the rate is half of its maximum.

`Nc1ncnc2c1ncn2[C@@H]1O[C@H](COP(=O)(O)OP(=O)(O)OCC2OC(O)[C@H](O)[C@@H]2O)[C@@H](O)[C@H]1O` (stereo partly drawn) returned an inhibition in data set [1] of 0%.

On to `Nc1nc2c(ncn2[C@@H]2O[C@H](COP(=O)(O)OP(=O)(O)OP(=O)(O)O)[C@@H](O)[C@H]2O)c(=O)[nH]1` [GUANOSINE TRIPHOSPHATE], for which, in data set [2], binding was put at a Kd of 153 µM.

`Nc1nc2c(ncn2[C@@H]2O[C@H](COP(=O)(O)OP(=O)(O)O)[C@@H](O)[C@H]2O)c(=O)[nH]1` came in with a Kd in data set [2] of 373 µM. This Kd lies about 2.4-fold higher than the previous one.

In data set [3], `NC(=O)c1ccc[n+]([C@@H]2O[C@H](COP(=O)([O-])OP(=O)(O)OC[C@H]3O[C@@H](n4cnc5c(N)ncnc54)[C@H](O)[C@@H]3O)[C@@H](O)[C@H]2O)c1` [NADIDE] yielded an inhibition of 10%. Also, the Kd in data set [2] is 6900 µM.

Turning to `Nc1ncnc2c1ncn2[C@@H]1O[C@H](COP(=O)(O)OP(=O)(O)OP(=O)(O)O)[C@@H](O)[C@H]1O` [ADENOSINE TRIPHOSPHATE], the outcome in data set [4] was Active. Moreover, in data set [5], the Ki came to 610 µM. Also, in data set [2], binding was put at a Kd of 130 µM.

Turning to `NC(=O)C1=CN(C2OC(COP(=O)(O)OP(=O)(O)OC[C@H]3O[C@@H](n4cnc5c(N)ncnc54)[C@H](O)[C@@H]3O)[C@H](O)[C@@H]2O)C=CC1` (stereo partly drawn), the equilibrium dissociation constant (Kd) in data set [2] came out at 66 µM.

Turning to `NC(=O)c1cccnc1`, in data set [6], the inhibition is 0%.

Turning to `Nc1ncnc2c1ncn2[C@@H]1O[C@H](COP(=O)(O)OP(=O)(O)OC[C@H]2OC(O)[C@H](O)[C@@H]2O)[C@@H](O)[C@H]1O` (stereo partly drawn) [ADENOSINE DIPHOSPHATE RIBOSE], the Kd in data set [2] is 6300 µM.

In the case of `NC(=O)c1ccc[n+]([C@@H]2O[C@H](COP(=O)([O-])OP(=O)(O)OC[C@H]3O[C@@H](n4cnc5c(N)ncnc54)[C@H](OP(=O)(O)O)[C@@H]3O)[C@@H](O)[C@H]2O)c1` [SODIUM beta-NICOTINAMIDE ADENINE DINUCLEOTIDE PHOSPHATE], the Kd in data set [2] was 0.26 µM.

Regarding `Nc1ncnc2c1ncn2[C@@H]1O[C@H](COP(=O)(O)O)[C@@H](O)[C@H]1O` [ADENOSINE PHOSPHATE], in data set [4], the result was Active. Besides, the Ki in data set [5] came to 6300 µM. In data set [2], this molecule returned a Kd above 5000 µM.

Consider `Nc1ncnc2c1ncn2[C@@H]1O[C@H](COP(=O)(O)OP(=O)(O)O)[C@@H](O)[C@H]1O` [ADENOSINE DIPHOSPHATE], for which, in data set [4], the outcome was Active. The molecule also yielded a Ki in data set [5] of 1050 µM. The molecule also registered a Kd in data set [2] of 360 µM.

On to `Nc1ncnc2c1ncn2[C@@H]1O[C@H](COP(=O)(O)OP(=O)(O)OCC2OC(O)[C@H](O)[C@@H]2O)[C@@H](O)[C@H]1OP(=O)(O)O` (stereo partly drawn), for which the result in data set [4] was Active. For the same molecule, the affinity in data set [5] corresponds to a Ki of 200 µM. Further, binding in data set [2] was characterised by a dissociation constant (Kd) of 61 µM.

Molecule `O=P(O)(O)O` [PHOSPHORIC ACID] yielded an inhibition constant (Ki) in data set [5] of 27000 µM.

Consider `NC(=O)c1ccc[n+]([C@@H]2O[C@H](COP(=O)([O-])OP(=O)(O)OC[C@H]3O[C@@H](n4cnc5c(N)ncnc54)[C@H](OP(=O)(O)O)[C@@H]3O)[C@@H](O)[C@H]2O)c1` [NICOTINAMIDE ADENINE DINUCLEOTIDE PHOSPHATE], for which, in data set [2], the dissociation constant Kd was determined as 5.8 µM.

As to `NC(=O)c1ccc[n+]([C@@H]2O[C@H](COP(=O)([O-])O)[C@@H](O)[C@H]2O)c1`, in data set [1], the inhibition amounted to 0%.

With `Nc1ncnc2c1ncn2[C@@H]1O[C@H](COP(=O)(O)O)[C@@H](O)[C@H]1OP(=O)(O)O`, the outcome in data set [4] was Active. Moreover, the Ki in data set [5] turned out to be 240 µM. This molecule also displayed a dissociation constant (Kd) in data set [2] of 100 µM.

B1: 2-dehydropantoate 2-reductase (Escherichia coli K-12), P0A9J4 (protein)
chain: T1 sequence (whole entry)
In the case of B1, the Km in data set [7] was 750 µM.

The record behind these values is ChEMBL document CHEMBL1145346, “Probing hot spots at protein-ligand binding sites: a fragment-based approach using biophysical methods” (J Med Chem, 2006).
